# RGS4 block: inhibitors of human RGS4; P49798; AID 463165; B-score at 10 µM; 0.45% of 310,000 active; HEK293 M3R/RGS4 inducible, Fluo-4 calcium flux; hits give high values; triggered by carbachol at its EC20;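 active = B-score, a plate-corrected calcium signal, over three deviations above library mean, with baseline fluorescence within five deviations of library mean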;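 note: RGS4 expression induced by doxycycline in cells with stable M3 receptor; B-score is computed from the integrated fluorescence ratio over baseline after carbachol; higher B-score means a larger calcium signal and so more RGS4 inhibition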
# Target sequence (P49798 whole entry, looked up): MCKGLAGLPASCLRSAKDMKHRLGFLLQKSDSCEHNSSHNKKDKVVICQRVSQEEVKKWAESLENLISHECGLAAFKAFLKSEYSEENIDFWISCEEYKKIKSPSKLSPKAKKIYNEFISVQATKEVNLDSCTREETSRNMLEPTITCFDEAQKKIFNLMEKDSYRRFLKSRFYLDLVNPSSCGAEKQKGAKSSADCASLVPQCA
# MrgX1 antagonist: human MrgX1 receptor antagonism, primary screen | Q96LB2 | MRGX1-HEK293 calcium flux, Fluo-4, BAM8-22 antagonism; hits give low values | B-score at 10 µM | 1.3% of 310,000 active | AID 588676;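 active = calcium-response B-score plate-corrected more than 3 library SD below zero, starting fluorescence within 5 deviations, no agonist response on first addition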;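 note: peak minus trough fluorescence over baseline after final BAM8-22 challenge near maximal dose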
# Target sequence (Q96LB2 whole entry, looked up): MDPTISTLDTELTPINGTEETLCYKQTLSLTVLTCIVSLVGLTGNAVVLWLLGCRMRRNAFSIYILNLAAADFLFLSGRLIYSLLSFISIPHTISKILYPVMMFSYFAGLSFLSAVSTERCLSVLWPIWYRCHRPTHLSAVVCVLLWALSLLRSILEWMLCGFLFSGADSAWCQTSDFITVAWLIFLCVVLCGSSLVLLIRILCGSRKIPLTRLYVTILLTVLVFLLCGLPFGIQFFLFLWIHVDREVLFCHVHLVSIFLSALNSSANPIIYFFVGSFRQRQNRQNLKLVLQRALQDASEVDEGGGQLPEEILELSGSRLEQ
# MrgX1 allo act: allosterically activates human MrgX1 receptor signaling | Q96LB2 | MrgX1-HEK293, Fluo-4 calcium flux, FDSS; hits give high values | B-score at 10 µM | 0.63% of 310,000 active | AID 588675;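 active = plate-corrected calcium response at least 3 library SD above typical, normal starting fluorescence, not activating the receptor alone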;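 note: compound read alongside a low EC10 to EC30 dose of BAM8-22 agonist; peak minus trough fluorescence over baseline measured at the second addition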
# MrgX1 agonist: human MrgX1 receptor agonism, primary screen | Q96LB2 | MrgX1-HEK293 cells, Fluo-4 calcium fluorescence, agonist mode; hits give high values | B-score at 10 µM | 0.44% of 310,000 active;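 active = calcium response B-score plate-corrected fluorescence ratio at least 3 library SD, with starting fluorescence B-score inside 5 SD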
#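 Material – MrgX1-expressing HEK293 cells · Input – 15,000 cells seeded per well · Dosing – compound as first of three additions · Times – overnight seeding, then 1 h dark dye loading · Measured by – kinetic Fluo-4 NW fluorescence of intracellular calcium · Read-out – B-scored fluorescence response ratio · Benchmarks – positive and negative control wells on each plate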
# RGS4 pot: RGS4 potentiation or activation; HEK293 M3R/inducible RGS4, carbachol calcium flux Fluo4; hits give low values; B-score at 10 µM; 0.92% of 310,000 active; AID 463111;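 active = B-score of the integrated calcium signal more than 4 SD below the library mean, with starting fluorescence not abnormally high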;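 note: negative B-score means reduced calcium response which marks RGS4 activation or potentiation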
#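 test system = M3R-expressing HEK293 line, RGS4 induced by doxycycline | probe or stimulus = carbachol at ECmax as muscarinic agonist stimulus | timing = dye loading 30 min 37 °C, buffer rest 30 min RT | signal = calcium dye Fluo4 fluorescence | evaluation = B score from integrated fluorescence ratio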
# RGS4 act valid: confirmation of RGS4 activators. shares compounds with RGS4 pot. HEK293 M3R/RGS4 inducible, carbachol calcium flux Fluo4. inhibition, % at 10 µM. 89% of 1,100 active. AID 602282;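 active = inhibition above 3 SD of the buffer control wells, cut at about 41% in these data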;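 note: signal is the integrated peak-minus-minimum Fluo4 fluorescence over baseline ratio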
# RGS4 act ctr: activity in cells without induced RGS4 expression. shares compounds with RGS4 pot. HEK293 M3R non-induced RGS4, Fluo4 calcium flux; after carbachol challenge at its EC90. inhibition, % at 10 µM. 82% of 1,100 active. AID 602283;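 active = inhibition exceeding 3 SD of buffer-only control wells, cut at about 26% in these data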;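 note: percent drop in integrated peak-minus-baseline over baseline Fluo4 ratio after carbachol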
# An asterisk follows results filed as active; i = inactive; / = no result shown. In the library only some 3.5% were active in any assay of this set; here they are far more common.
SMILES,RGS4 block,MrgX1 antagonist,MrgX1 allo act,MrgX1 agonist,RGS4 pot,RGS4 act valid,RGS4 act ctr
COc1ccc(NC(=O)CSc2nnc(Cc3cccs3)n2C)cc1,i,i,i,i,i,/,/
C=CCSC(=C(C#N)C#N)c1cc2c([nH]1)CCCC2,i,i,i,i,-9.2*,90*,32*
CCOC1=C/C(=C/c2c(N)n3nc(-c4ccccc4)sc3nc2=O)C=CC1=O,i,/,/,/,-12*,65*,33*
OC(Cc1nc2ccccc2[nH]1)c1ccccc1Cl (stereo unspecified),i,i,i,i,-8.2*,0,0
N#Cc1c(N)nc2c(c1-c1ccccc1)CCCC2,i,i,i,i,i,/,/
Cc1cc(CN2CCC(n3nccc3NC(=O)c3ccccc3Cl)CC2)cc(C)c1O,i,i,i,i,i,/,/
Cc1ccc(S(=O)(=O)N2CCN(C(=O)c3ccc(N4CCCCC4)c([N+](=O)[O-])c3)CC2)cc1,i,i,i,i,i,/,/
CS(=O)(=O)Cc1cccc(C(=O)NN(c2ccccc2)c2ccccc2)c1,i,i,i,i,i,/,/
O=C(NC1CCCC1)c1cc2nc(-c3ccccc3)cc(-c3ccccc3)n2n1,i,i,i,i,-7.7*,82*,84*
CN(C)CCOC(=O)C1(c2ccccc2)CCCC1,i,i,i,i,-8.5*,92*,91*
COC(=O)[C@@H](NC(=O)NC1CCCCC1C)C(C)C (stereo partly specified),i,i,i,i,i,/,/
Cc1scc(-c2n[nH]c(=S)n2Cc2ccccc2)c1C,i,i,i,i,-7.6*,74*,84*
O=C(COC(=O)C1CCN(c2ccc(C(F)(F)F)cn2)CC1)NCCc1ccccc1,i,i,i,i,i,/,/
COc1ccc2nc(C)cc(SCC(=O)N/N=C/c3ccc(O)c(O)c3)c2c1,i,i,i,i,-13*,0,0
O=C(CCc1ccc(O)c(O)c1)NNC(=S)Nc1ccc(Br)cc1Cl,i,i,i,i,i,/,/
CCCCC(C(=O)NC1CCCC1)N(C(=O)c1snc(C(N)=O)c1N)c1ccc(C)cc1 (stereo unspecified),i,i,i,i,i,/,/
CC(C)(C)c1csc(NC(=O)c2cccs2)n1,i,i,i,i,-8.2*,0,0
COCc1cc(=O)[nH]c2c1c(-c1ccccc1)nn2C,i,i,i,i,i,/,/
Cc1cccc2cc3c(N)c(C(=O)Nc4ccc(N5CCOCC5)cc4)sc3nc12,i,-5.4*,i,i,-11*,92*,74*
Nc1cc(Cl)ccc1Oc1ccc2ccccc2c1,i,i,i,i,i,/,/
CC12CC3CC(C)(C1)CC(C(=O)Nc1nncs1)(C3)C2,i,i,i,i,i,/,/
O=C(Nc1cccc(-c2nc3ccccc3s2)c1)c1cccs1,i,i,i,i,-8.1*,92*,67*
CCCc1cc(=O)oc2cc(C)cc(OC(C)C(=O)N[C@@H](Cc3c[nH]c4ccccc34)C(=O)O)c12 (stereo partly specified),i,i,i,i,-14*,0,0
CN(CC(=O)Nc1ccccc1Sc1ccccc1)C1CCCCC1,i,i,i,i,-8.2*,94*,89*
CCOC(=O)C1(CC2CC2)CCN(Cc2ccc(C(=O)OC)cc2)CC1,i,i,i,i,-8.7*,93*,49*
SMILES,RGS4 block,MrgX1 antagonist,MrgX1 allo act,MrgX1 agonist,RGS4 pot,RGS4 act valid,RGS4 act ctr
N#CCCN(C(=O)COC(=O)C1CCN(S(=O)(=O)c2cccs2)CC1)c1ccccc1,i,i,i,i,i,/,/
Cc1ccc(OCC(=O)O/N=C(\N)Cc2ccc([N+](=O)[O-])cc2)cc1C,i,i,i,i,-11*,0,0
O=C(CCC1CCCN(Cc2cccc3c2OCO3)C1)NCc1ccc(F)c(F)c1 (stereo unspecified),i,i,i,i,-9.4*,50*,33*
N=C1/C(=C\c2ccc(SCc3ccccc3)o2)C(=O)N=C2SC(CC(=O)N3CCOCC3)=NN12,i,i,i,i,i,/,/
CCOC(=O)c1c(NC(C)=O)sc2c(OCCN(CC)CC)c(Br)ccc12,i,i,i,i,-10*,90*,39*
N#Cc1ccccc1Cn1cc(/C=N/Nc2ccc([N+](=O)[O-])cn2)c2ccccc21,i,-6.2*,i,i,-11*,78*,84*
O=C(Nc1ccccc1)Nc1cc(Cl)cc(Cl)c1,i,i,i,i,-8.3*,62*,84*
CC(Cc1cccs1)NC(=S)Nc1ccc(Cl)cc1 (stereo unspecified),i,i,i,i,-8*,48*,84*
CC(=O)Nc1ccc(CN2CCN(C3CCCC3)C(CCO)C2)cc1 (stereo unspecified),i,i,i,i,-8*,88*,52*
COc1ccccc1C(=O)Nc1ccc2c(c1)nc(CCNC(=O)c1ccco1)n2C,i,i,i,i,i,/,/
Nc1c(C(=O)Nc2ccccc2F)sc2nc(-c3cccnc3)ccc12,i,i,i,i,i,/,/
COc1ccc(-c2cc(C(=O)Nc3ccc(C(N)=O)cc3)c3ccccc3n2)cc1,i,i,i,i,i,/,/
CC1CC(NS(=O)(=O)c2cc3c4c(c2)CCN4C(=O)CC3)CC(C)(C)C1 (stereo unspecified),i,i,i,i,i,/,/
COC(=O)C1=C(C(=O)OC)[C@@H]2N(C)c3ccc(OC)cc3[C@@]23C[C@@H](C(=O)OC)N(C(=O)NC2CCCCC2)C3=N1,i,i,i,i,i,/,/
CN(Cc1ccc(F)cc1)C(=O)C(c1ccccc1)c1ccccc1,i,i,i,i,-9.1*,82*,84*
Cc1cc(C)c(C#N)c(SCC(O)COc2ccc(Br)cc2)n1 (stereo unspecified),i,i,i,i,-13*,94*,94*
C=C1CCC(C)C(C)(CCC2=CCOC2=O)C/C=C\C=C/1C(=O)O (stereo unspecified),i,i,i,i,i,/,/
CN1CCN(C2Cc3ccccc3Sc3ccc(Cl)cc32)CC1 (stereo unspecified),/,i,i,i,/,/,/
